The term GI50 denotes the concentration that inhibits growth by half. Read a low GI50 as more potent growth inhibition.

GI50 data for eight compounds are collected here from ChEMBL document CHEMBL3585255, “The Cephalostatins. 24. Isolation, Structure, and Cancer Cell Growth Inhibition of Cephalostatin 20” (2015).

What all share (assay type): functional
Assay [1] is described as follows: Cytotoxicity against human KM20L2 cells after 48 hrs by sulforhodamine B assay. The note with it: KM-20L2, 48 h. Summed up:
(§1)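 Cells in RPMI1640 with 5% fetal bovine serum were plated in 96-well plates and incubated 24 h before serial dilutions of compound were added. After 48 h exposure, cells were fixed with trichloroacetic acid and stained with sulforhodamine B, and optical density was read on a plate reader. GI50, the concentration giving 50% reduction in net protein increase, was calculated from the OD data.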
A general note: The SRB assay estimates cell density from bound dye.

The next assay deals with DU-145. As to the kind of experiment: Cytotoxicity against human DU145 cells after 48 hrs by sulforhodamine B assay. The note with it: DU-145, 48 h. The method, boiled down: as §1
The next assay has as its system NCI-H460. Kind of assay: Cytotoxicity against human NCI-H460 cells after 48 hrs by sulforhodamine B assay. The note with it: NCI-H460, 48 h. The method, boiled down:
as §1

A further assay deals with MCF7. As to the kind of experiment: Cytotoxicity against human MCF7 cells after 48 hrs by sulforhodamine B assay. To be noted: MCF7, 48 h. Summed up: as §1
Assay [2] can be described thus: Cytotoxicity against human BxPC3 cells after 48 hrs by sulforhodamine B assay. The note with it: BXPC-3, 48 h. Summed up: as §1
Another assay has as its system SF-268. As to the kind of experiment: Cytotoxicity against human SF268 cells after 48 hrs by sulforhodamine B assay. The note with it: SF-268, 48 h. Summed up:
as §1

As for `C[C@@H]1[C@]2(O[C@H]3C=C4[C@@H]5CC[C@H]6Cc7nc8c(nc7C[C@]6(C)[C@H]5C[C@@H](O)[C@]4(C)[C@]31O)C[C@@H]1CC[C@H]3C4=C[C@@H]5O[C@]6(O[C@](C)(CO)C[C@H]6O)[C@@H](C)[C@]5(O)[C@@]4(C)[C@H](O)C[C@@H]3[C@@]1(C)C8)O[C@](C)(CO)C[C@H]2O` [CEPHALOSTATIN 12], the GI50 was found to be 38 nM in assay [1]; 440 nM with DU-145; 37 nM with NCI-H460; 33 nM with MCF7; 31 nM in assay [2]; 150 nM with SF-268.

Turning to `C[C@@H]1[C@]2(O[C@H]3C=C4[C@@H]5CC[C@H]6Cc7nc8c(nc7C[C@]6(C)[C@H]5C[C@@H](O)[C@]4(C)[C@]31O)C[C@@H]1CC[C@H]3C4=C[C@@H]5O[C@]6(O[C@](C)(CO)C[C@H]6O)[C@@H](C)[C@]5(O)[C@@]4(C)[C@H](O)C[C@@H]3[C@@]1(C)[C@H]8O)O[C@](C)(CO)C[C@H]2O` [CEPHALOSTATIN 13], the GI50 in assay [1] amounted to 470 nM; in the assay on DU-145 it was 1100 nM; with NCI-H460 it was 370 nM; in the assay on MCF7, 290 nM; in assay [2], 310 nM; in the assay with SF-268 it was 340 nM.

`C[C@@H]1[C@H]2C[C@@H]3O[C@@]34[C@]3(O)CC[C@H]5Cc6nc7c(nc6C[C@]5(C)C3=CC(=O)[C@]24CO[C@]12OC(C)(C)C[C@H]2O)C[C@@H]1CC[C@H]2C3=C[C@@H]4O[C@]5(O[C@](C)(CO)C[C@H]5O)[C@@H](C)[C@]4(O)[C@@]3(C)[C@H](O)C[C@@H]2[C@@]1(C)C7` [CEPHALOSTATIN 14]: the GI50 in assay [1] was found to be 35 nM; with DU-145, 130 nM; in the assay with NCI-H460 it was 32 nM; with MCF7, 28 nM; in assay [2], 35 nM; with SF-268 it was 80 nM.

Consider `C[C@@H]1[C@H]2C[C@@H]3O[C@@]34[C@]3(O)CC[C@H]5Cc6nc7c(nc6C[C@]5(C)C3=CC(=O)[C@]24CO[C@]12OC(C)(C)[C@@H](C)[C@H]2O)C[C@@H]1CC[C@H]2C3=C[C@@H]4O[C@]5(O[C@](C)(CO)C[C@H]5O)[C@@H](C)[C@]4(O)[C@@]3(C)[C@H](O)C[C@@H]2[C@@]1(C)C7` [CEPHALOSTATIN 15], for which the GI50 in assay [1] was found to be 63 nM; in the assay with DU-145, 140 nM; with NCI-H460 it was 68 nM; with MCF7, 45 nM; in assay [2], 50 nM; in the assay on SF-268, 63 nM.

As for `C[C@@H]1[C@H]2CC=C3[C@@H]4CC[C@H]5Cc6nc7c(nc6C[C@]5(C)[C@@]4(O)CC(=O)[C@@]32CO[C@]12OC(C)(C)C[C@H]2O)C[C@@H]1CC[C@H]2C3=C[C@@H]4O[C@@]5(CC[C@](C)(O)CO5)[C@@H](C)[C@]4(O)[C@@]3(C)[C@H](O)C[C@@H]2[C@@]1(C)C7` [CEPHALOSTATIN 16], the GI50 is 0.6 nM in assay [1]; 12 nM in the assay on DU-145; 0.64 nM with NCI-H460; 1.1 nM with MCF7; 0.44 nM in assay [2]; 5.2 nM in the assay with SF-268.

Regarding `C[C@@H]1[C@H]2CC=C3[C@H]4CC[C@H]5Cc6nc7c(nc6C[C@]5(C)[C@@]4(O)CC(=O)[C@@]32CO[C@]12OC(C)(C)C[C@H]2O)C[C@@H]1CC[C@H]2C3=C[C@@H]4O[C@]5(O[C@](C)(CO)C[C@H]5O)[C@@H](C)[C@]4(O)[C@@]3(C)[C@H](O)C[C@@H]2[C@@]1(C)C7` [CEPHALOSTATIN 17], the GI50 in assay [1] stood at 0.58 nM; in the assay with DU-145, 3.3 nM; in the assay on NCI-H460 it was 0.46 nM; in the assay with MCF7, 0.43 nM; in assay [2], 0.36 nM; with SF-268, 2.7 nM.

With `CO[C@H]1c2nc3c(nc2C[C@@H]2CC[C@H]4C5=C[C@@H]6O[C@]7(O[C@](C)(CO)C[C@H]7O)[C@@H](C)[C@]6(O)[C@@]5(C)[C@H](O)C[C@@H]4[C@]21C)C[C@@]1(C)[C@@H](CC[C@H]2C4=CC[C@@H]5[C@H](C)[C@@]6(OC[C@]45C(=O)C[C@@H]21)OC(C)(C)C[C@H]6O)C3` [CEPHALOSTATIN 18], the GI50 is 3.1 nM in assay [1]; 20 nM in the assay on DU-145; 2.8 nM with NCI-H460; 3.3 nM with MCF7; 3.3 nM in assay [2]; 7.8 nM in the assay on SF-268.

In the case of `CO[C@H]1c2nc3c(nc2C[C@@H]2CC[C@H]4C5=CC[C@@H]6[C@H](C)[C@@]7(OC[C@]56C(=O)C[C@@H]4[C@]21C)OC(C)(C)C[C@H]7O)C[C@@]1(C)[C@@H](CC[C@H]2C4=C[C@@H]5O[C@]6(O[C@](C)(CO)C[C@H]6O)[C@@H](C)[C@]5(O)[C@@]4(C)[C@H](O)C[C@@H]21)C3` [CEPHALOSTATIN 19], the GI50 in assay [1] stood at 6.1 nM; in the assay with DU-145 it was 30 nM; in the assay with NCI-H460 it was 5.3 nM; with MCF7, 7.4 nM; in assay [2], 3.9 nM; in the assay on SF-268, 78 nM.
